The values that follow come from publication PMC8245906 (Acta Pharmaceutica Sinica. B, 2021).

Where two headings read alike, the source gives them in different places.

Series [1] relates to P-glycoprotein (P-gp). Particulars: cited from earlier work.
A short description of series [2]: Plasma stability in CD-1 mouse plasma. The class given is in vitro ADME, CD-1 mice. The essentials: (§1)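 Test compound (1 µmol/L final) incubated in duplicate in pooled plasma diluted to 80% in 0.1 mol/L potassium phosphate, pH 7.4, at 37 °C. Aliquots taken at 0, 1, 3, 6 and 24 h, quenched with acetonitrile containing 0.1% formic acid, and centrifuged. Supernatant analysed by LC/MS/MS to derive plasma t1/2.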

Series [3] is described as follows: Microsomal stability in human liver microsomes. The conditions noted are these: for microsomal CLint at 1 μmol/L: human, liver microsomes, pH 7.4. Type of series: in vitro ADME. The essentials:
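Human liver microsomes (0.5 mg/mL protein) in 0.1 mol/L potassium phosphate, pH 7.4, 37 °C, with 1 mmol/L NADPH and 1 mmol/L MgCl₂, or without NADPH. Test compound at 1 µmol/L final. For CYP3A inhibition, cobicistat was pre-incubated 5 min before the compound. Sampled at 0–60 min and quenched with acidified acetonitrile. LC/MS/MS gave t1/2 and CLint; at least duplicate.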

Series [4] is described as follows: Microsomal stability in CD-1 mice liver microsomes. The conditions noted are these: for microsomal CLint at 1 μmol/L: CD-1, mouse, liver microsomes, pH 7.4. The class given is in vitro ADME. The essentials: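 Mouse liver microsomes (0.5 mg/mL protein, final) in 0.1 mol/L potassium phosphate, pH 7.4, 37 °C, with 1 mmol/L NADPH and 1 mmol/L MgCl₂. Started by adding test compound (1 µmol/L final). A no-NADPH control was run in parallel. Sampled at 0, 5, 15, 30 and 60 min and quenched in acidified acetonitrile. LC/MS/MS gave t1/2 and CLint. At least duplicate independent assays.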
(Microsomes from liver hold many membrane-bound enzymes, among them those of drug oxidation.)

The conditions of series [5]: human, after iv infusion of RDV, phase I; cited from earlier work.
Series [6] relates to CYP 2C8, 2D6 and 3A4. The conditions noted are these: cited from earlier work.
For series [7], the system named is SARS-CoV-2. Particulars: read-out: EC50 against SARS-CoV-2; A549-hACE2 cells; cited from earlier work.
The nature of series [8]: Plasma stability in human plasma. The class given is in vitro ADME. Particulars: 1 μmol/L, 80% plasma, 37 °C. The procedure, abridged: as §1
Series [9] can be described thus: Pharmacokinetics and oral bioavailability of GS-441524 in CD-1 mice. Type of series: in vivo.
Series [10] deals with SARS-CoV-2. The conditions noted are these: Vero E6 cells, cited from earlier work.
Series [11] deals with major CYP enzymes including 1A1, 1A2, 2B6, 2C8, 2C9, 2C19, 2D6, 3A4, or 3A5. The conditions noted are these: cited from earlier work.
Series [12] has as its system SARS-CoV-2. The conditions noted are these: Calu-3 2B4 cells, cited from earlier work.
A short description of series [13]: Tissue distribution of GS-441524 and GS-443902 in CD-1 mice after oral dosing. The class given is in vivo. The conditions noted are these: 20 mg/kg oral dose.
Where [14] appears, read: male, CD-1, mouse, plasma, iv, 5 mg/kg.
Setting [15] is: male, CD-1, mouse, plasma, po, 10 mg/kg.
The mark [16] stands for this setting: read-out: EC50 against SARS-CoV-2.
[17] abbreviates: read-out: EC90 against SARS-CoV-2.

In general, half-life refers to the time in which the quantity being followed falls by half. A high value points to slow loss. Broadly, the microsomal CLint is the capacity of the preparation to metabolise the compound, expressed as a volume cleared per time. With `CCC(CC)COC(=O)[C@H](C)N[P@](=O)(OC[C@H]1O[C@@](C#N)(c2ccc3c(N)ncnn23)[C@H](O)[C@@H]1O)Oc1ccccc1` [RDV, Remdesivir], in series [1], the “Substrate of P-glycoprotein (P-gp)” value is “substrate”. The half-life at 1 μmol/L in series [2] (CD-1, mouse, plasma (80% in buffer), pH 7.4) is below 1 min. Moreover, the “Stability in CD-1 mouse plasma (in words)” value in [2] (wild-type CD-1 mouse plasma) is given as “undetectable within seconds”. Besides, the “Remaining percentage of intact RDV at 60 min with NADPH/Cobi” value in series [3] (HLMs, with NADPH/Cobi, 60 min) was 38.5%. The “Remaining percentage of intact RDV at 60 min without NADPH” value in [3] (HLMs, without NADPH, 60 min) was determined as 26.1%. Further, the intrinsic metabolic clearance (microsomal CLint) at 1 μmol/L came out at 1260 ± 68.6 µL/min/mg in series [3] and 1680 ± 130 µL/min/mg in [4]. Further, in series [4] (with cofactor NADPH, 1 μmol/L compound, 0.5 mg/mL microsomal protein), the “Microsomal stability MLMs t1/2” value was determined as 48 ± 6 s. Also, the “Plasma half-life (t1/2)” value in series [5] is “about 1 h”. In addition, the “Substrate for CYP 2C8, 2D6 and 3A4” value in series [6] is recorded as “substrate”.
The term EC50 denotes the concentration needed to bring the measured effect to its halfway point. By MRT is commonly meant the average time that molecules of a dose stay in the body. For orientation: Tmax means the time at which the peak concentration occurs. The term AUC denotes concentration integrated over time. Read a low AUC as low exposure. As a reminder, the Cmax is the peak of the concentration-time curve. Usually EC90 stands for the concentration needed for an effect of 90%. On to `N#C[C@@]1(c2ccc3c(N)ncnn23)O[C@H](CO)[C@@H](O)[C@H]1O` [GS-441524], for which the values for the 50% effective concentration (EC50) in series [7], in [10] (setting [16]) and in series [12] (setting [16]) were 870 nM, 470 nM and 620 nM, respectively. Also, the “Plasma stability t1/2 Mouse” value in series [2] (1 μmol/L, 80% CD-1 mouse plasma, 37 °C) is above 24 h. Further, the “Plasma stability t1/2 Human” value in series [8] is above 24 h. The intrinsic clearance (microsomal CLint) at 1 μmol/L in [3] turned out to be 1.9 ± 0.1 µL/min/mg; in series [4], 1.7 ± 0.4 µL/min/mg. Also, the “Remaining percentage at 60 min in HLMs” value in series [3] (with NADPH, 60 min) is reported as “over 91%”. In [4] (with NADPH, 60 min), the “Remaining percentage at 60 min in MLMs” value is “over 91%”. The MRT in series [9] (setting [14]) came to 1.7 h; in [9] (setting [15]), 4.2 h. For the same compound, the Tmax came out at 0.083 h in series [9] (setting [14]) and 1 h in series [9] (setting [15]). Further, the Vd in series [9] (setting [14]) stood at 4.2 L/kg. The clearance in [9] (setting [14]) is 20 mL/min/kg. For the same compound, the half-life in series [9] (setting [14]) was 2.5 h; in [9] (setting [15]) it was 2.9 h. For the same compound, the exposure (AUC) is 14.8 µM·h in [9] (male, CD-1, mouse, plasma, iv, 5 mg/kg, AUC0‒t, iv 5 mg/kg, CD-1 mice); 14.8 µM·h in series [9] (male, CD-1, mouse, plasma, iv, 5 mg/kg, AUC0‒∞, iv 5 mg/kg, CD-1 mice); 16.8 µM·h in series [9] (male, CD-1, mouse, plasma, po, 10 mg/kg, AUC0‒t, po 10 mg/kg, CD-1 mice); 16.8 µM·h in [9] (male, CD-1, mouse, plasma, po, 10 mg/kg, AUC0‒∞, po 10 mg/kg, CD-1 mice). For the same compound, the Cmax in series [9] (male, CD-1, mouse, plasma, iv, 5 mg/kg, Cmax, iv 5 mg/kg, CD-1 mice) came to 11.6 µM; in [9] (po 10 mg/kg, CD-1 mice, plasma, 10 mg/kg), 3.28 µM. Moreover, the “CL (clearance)” value in series [9] (po 10 mg/kg, CD-1 mice) was 33.3 mL/min/kg. Moreover, in series [9] (po 10 mg/kg, CD-1 mice), the “V (volume of distribution)” value was determined as 8.4 L/kg. For the same compound, in series [9] (po 10 mg/kg, CD-1 mice, 0.25 to 2 h), the “Plasma level from 0.25 to 2 h” value is above 2 µM. For the same compound, the EC90 in series [10] (setting [17]) is 710 nM; in series [12] (setting [17]), 1340 nM. The “Substrate of major CYP enzymes” value in [11] was “not a substrate”. Besides, the “Concentration in lung within the first 4 h” value in series [13] (lung) was at least 2.2 µM. Moreover, in series [13] (plasma), the “Concentration in plasma within the first 4 h” value is at least 2.2 µM.
